The record followed here is ChEMBL document CHEMBL1955800, “Synthesis and biological validation of novel pyrazole derivatives with anticancer activity guided by 3D-QSAR analysis” (Bioorg Med Chem, 2012).

Data set [1] has as its system NCI-H23. Kind of data set: Growth inhibition of human NCI-H23 cells after 48 hrs by MTS assay. Format: functional, cell-based. The following applies: NCI-H23, 48 h. The method in brief: (§1)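 Seeded at 5 × 10³ cells/well in F12K (A549) or RPMI 1640 (NCI-H23) with 10% FBS, 37 °C, 5% CO₂, 3 h, then exposed 48 h to compounds at final 100–0.2 µM (10 mM DMSO stocks, 1% DMSO constant). MTS reagent added and incubated at 37 °C. Formazan from metabolically active cells measured, growth relative to untreated control, IC50 derived.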
A general note: Formazan colour is commonly taken as a measure of viable cells.

Data set [2] has as its system NCI-H23. Kind of data set: Antiproliferative activity against human NCI-H23 cells after 48 hrs by BrdU assay. The following applies: NCI-H23, 48 h. Format: functional, cell-based. In short, it runs like this:
(§2)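 Seeded at 5 × 10³ cells/well in RPMI 1640 + 10% FBS, 37 °C, 5% CO₂, 3 h. Compounds from 10 mM DMSO stocks, final 100–0.2 µM with 1% DMSO, 48 h. BrdU (final 10 µM) added for 3 h, then cells fixed and DNA denatured 30 min rt, ELISA absorbance read. DNA synthesis reduction relative to untreated cells, IC50 by curve fit.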
For orientation: Dividing cells build labelled thymidine or BrdU into new DNA.

In data set [3] the test system is A549. The data set can be described thus: Growth inhibition of human A549 cells after 48 hrs by MTS assay. Format: functional, cell-based. The following applies: A549, 48 h. The method in brief: as §1
Data set [4] concerns A549. Kind of data set: Antiproliferative activity against human A549 cells after 48 hrs by BrdU assay. Format: functional, cell-based. Particulars: A549, 48 h. The method in brief: as §2
A short description of data set [5]: Solubility of the compound in DMSO. Format: physicochemical.

A value given as a limit tells only on which side of the number the result lay.

On to `O=C(N/N=C/c1cccc(O)c1O)c1cc(-c2ccc(Cl)cc2)nn1Cc1ccc(Cl)nc1`, for which the IC50 with NCI-H23 [1] is 3.35 µM; with NCI-H23 [2] it was 0.57 µM; in the data set on A549 [3] (read-out: IC50), 5.2 µM; with A549 [3] (read-out: pIC50 (converted)), 5.25 µM; with A549 [4], 0.7 µM.

On to `CC(C)(C)c1ccc(Cn2nc(-c3ccc(Cl)cc3)cc2C(=O)N/N=C/c2cccc(O)c2O)cc1`, for which the IC50 in the data set with NCI-H23 [1] was 3.91 µM; in the data set with NCI-H23 [2], 0.3 µM; in the data set on A549 [3] (read-out: IC50), 7.8 µM; with A549 [3] (read-out: pIC50 (converted)) it was 7.76 µM; with A549 [4], 0.4 µM.

`O=C(N/N=C/c1ccc(F)cc1F)c1cc(-c2ccc(Cl)cc2)nn1Cc1ccc(Cl)nc1`: the IC50 in the data set with NCI-H23 [1] was 13.5 µM; with NCI-H23 [2], 7.86 µM; in the data set on A549 [3] (read-out: IC50), 16 µM; in the data set with A549 [3] (read-out: pIC50 (converted)), 15.8 µM; in the data set with A549 [4], 9.05 µM.

Turning to `CC(C)(C)c1ccc(Cn2nc(-c3ccc(Cl)cc3)cc2C(=O)N/N=C/c2ccc(F)cc2F)cc1`, the IC50 is > 100 µM in the data set on NCI-H23 [1]; 21.9 µM with NCI-H23 [2]; > 100 µM with A549 [3] (read-out: IC50); > 100 µM with A549 [3] (read-out: pIC50 (converted)); > 100 µM in the data set with A549 [4].

For the molecule `N#Cc1ccc(/C=N/NC(=O)c2cc(-c3ccc(Cl)cc3)nn2Cc2ccc(Cl)nc2)cc1`, the IC50 in the data set on NCI-H23 [1], in the data set with NCI-H23 [2], in the data set with A549 [3] (read-out: IC50), in the data set with A549 [3] (read-out: pIC50 (converted)) and in the data set with A549 [4] was > 100 µM each time. Moreover, in data set [5], the solubility result is listed as “Insoluble”.

Turning to `N=C(NO)c1cc(-c2ccc(Cl)cc2)nn1Cc1ccc(Cl)nc1`, the IC50 in the data set on NCI-H23 [1] was 44.4 µM; with NCI-H23 [2], 27.9 µM; in the data set on A549 [3] (read-out: IC50), 50.5 µM; with A549 [3] (read-out: pIC50 (converted)) it was 50.1 µM; in the data set with A549 [4] it was 38.3 µM.

Turning to `CC(C)(C)c1ccc(Cn2nc(-c3ccc(Cl)cc3)cc2C(=N)NO)cc1`, the IC50 was 16.5 µM in the data set on NCI-H23 [1]; 12.3 µM in the data set with NCI-H23 [2]; 17.7 µM in the data set with A549 [3] (read-out: IC50); 17.8 µM in the data set with A549 [3] (read-out: pIC50 (converted)); 17 µM in the data set on A549 [4].

Regarding `CC(C)(C)c1ccc(Cn2nc(-c3ccc(Cl)cc3)cc2/C(N)=N/OC(=O)c2cccc(O)c2O)cc1`, the IC50 was 21.9 µM in the data set with NCI-H23 [1]; 15.6 µM in the data set with NCI-H23 [2]; 83.2 µM with A549 [3] (read-out: IC50); 83.2 µM in the data set with A549 [3] (read-out: pIC50 (converted)); 26.8 µM with A549 [4].

As for `CC(C)(C)c1ccc(Cn2nc(-c3ccc(Cl)cc3)cc2-c2noc(-c3cccc(O)c3O)n2)cc1`, the IC50 in the data set on NCI-H23 [1] was > 100 µM; in the data set on NCI-H23 [2], 0.36 µM; in the data set with A549 [3] (read-out: IC50) it was > 100 µM; with A549 [3] (read-out: pIC50 (converted)) it was > 100 µM; with A549 [4], 1.54 µM.

With `O=C(N/N=C/c1ccccc1O)c1cc(-c2ccc(Cl)cc2)nn1Cc1ccc(Cl)nc1`, the IC50 in the data set with NCI-H23 [1] came out at 3.04 µM; with NCI-H23 [2], 0.27 µM.
